The text below walks through data of ChEMBL document CHEMBL1152513, “Synthesis and characterizations of novel quinoline derivatives having mixed ligand activities at the kappa and mu receptors: Potential therapeutic efficacy against morphine dependence” (Bioorg Med Chem, 2009).

Active and inactive are the calls of the source. The calls are words filed in the database; no cut-off is given here.

Experiment [1] concerns the target Kappa-type opioid receptor (Homo sapiens) (UniProt P41145). Description: Displacement of [3H]dynorphin from human kappa opioid receptor expressed in C6 giloma cells measured total binding per mg of protein at 5 uM. The class given is cell-based. The method in brief: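 Membranes from C6 glioma cells stably transfected with human KOR (G418 selected), harvested in PBS, homogenized in 50 mM Tris–HCl pH 7.4 and spun at 30,000g. Nonspecific binding defined with 10 µM U50488H. Read by filtration and counting.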
For orientation: In a radioligand displacement assay an active substance lowers the binding of a labelled ligand.

Experiment [2] is filed under the species Rattus norvegicus. Description: Induction of ERK phosphorylation in rat primary astrocyte at 40 uM after 10 mins. Summed up: (§1)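 Primary astrocytes from neocortex of newborn rat pups (<24 h), grown 10 days, then serum-starved 48 h. Treated 10 min at 40 µM; antagonists added 1 h before stimulation. pERK1/2 measured by western blot, 40 µg protein/lane, 10% SDS-PAGE, anti-p-ERK at 1:1000. Mean ± SEM of at least 3 blots, compared with untreated control.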

For experiment [3], the target named is Mu-type opioid receptor (Rattus norvegicus) (UniProt P33535). Description: Displacement of [3H]DAMGO from mu opioid receptor in rat brain measured total binding per mg of protein at 5 uM. Format: tissue-based.
Experiment [4] has as its system Mus musculus. Description: Inhibition of naloxone-induced stereotype jumping in morphine treated mouse at 20 mg/kg, iv for 6 days. Format: functional, organism-based. The arrangement: dose 20 mg/kg.
The species named for experiment [5] is Rattus norvegicus. The experiment is described as follows: Induction of ERK phosphorylation in rat primary astrocyte at 40 uM after 10 mins in presence of naloxone. Summed up: as §1
The subject of experiment [6] is Mus musculus. Description: Inhibition of naloxone-induced weight loss in mouse at 20 mg/kg, iv for 6 days. The class given is functional, organism-based. Further details: dose 20 mg/kg.

Mu-type opioid receptor (Rattus norvegicus), sequence (P33535 whole entry): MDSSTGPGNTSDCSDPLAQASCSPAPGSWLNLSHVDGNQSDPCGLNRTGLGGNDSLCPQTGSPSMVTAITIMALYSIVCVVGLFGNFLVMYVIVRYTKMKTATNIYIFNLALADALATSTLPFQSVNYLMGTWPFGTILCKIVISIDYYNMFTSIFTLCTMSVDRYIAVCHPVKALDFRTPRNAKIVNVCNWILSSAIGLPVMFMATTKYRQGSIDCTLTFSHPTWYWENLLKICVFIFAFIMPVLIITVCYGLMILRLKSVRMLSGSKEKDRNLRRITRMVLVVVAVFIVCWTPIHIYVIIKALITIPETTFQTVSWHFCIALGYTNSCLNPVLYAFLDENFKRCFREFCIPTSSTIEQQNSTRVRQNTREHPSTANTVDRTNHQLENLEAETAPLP
Kappa-type opioid receptor (Homo sapiens), sequence (P41145 whole entry): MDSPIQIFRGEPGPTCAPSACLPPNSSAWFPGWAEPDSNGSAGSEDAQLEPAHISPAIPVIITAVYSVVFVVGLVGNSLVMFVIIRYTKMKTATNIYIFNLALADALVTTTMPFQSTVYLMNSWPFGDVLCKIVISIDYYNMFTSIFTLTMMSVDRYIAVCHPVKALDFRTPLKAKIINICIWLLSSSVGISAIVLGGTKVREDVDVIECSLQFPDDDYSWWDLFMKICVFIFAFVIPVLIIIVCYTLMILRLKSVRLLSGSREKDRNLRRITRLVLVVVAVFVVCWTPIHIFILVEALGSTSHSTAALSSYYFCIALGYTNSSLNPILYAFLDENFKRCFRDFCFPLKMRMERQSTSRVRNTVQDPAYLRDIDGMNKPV

As for `Cc1cc(NC(=O)C(Cl)Cl)c2ccccc2n1`, the Activity in experiment [1] amounted to 77%; in experiment [3], 106%. Also, in the experiment filed under Rattus norvegicus [2], the outcome was Active.

As for `Cc1ccc(NC(=O)CNc2cc(C)nc3ccccc23)cc1`, the Activity in experiment [1] came out at 90%; in experiment [3] it was 47%. In addition, the result in the experiment listed under Rattus norvegicus [2] and with Mus musculus [4] was Active.

`C[C@@H](NC(=O)[C@@H](N)Cc1ccc(O)cc1)C(=O)NCC(=O)N(C)[C@@H](Cc1ccccc1)C(=O)NCCO` showed an Activity in experiment [3] of 76%.

Regarding `COc1ccc(NC(=O)CNc2cc(C)nc3ccccc23)cc1`, the Activity in experiment [1] worked out at 44%; in experiment [3], 27%. Besides, the result in the experiment listed under Rattus norvegicus [2] was Active.

With `Cc1cc(NCC(=O)Nc2ccccc2)c2ccccc2n1`, the outcome in the experiment filed under Rattus norvegicus [5] was inactive. Further, the Activity was 38% in experiment [1] and 30% in experiment [3]. For the same compound, the outcome in the experiment filed under Rattus norvegicus [2] and with Mus musculus [4] was Active.

On to `Cc1cc(N)c2ccccc2n1`, for which the Activity in experiment [1] came out at 71%; in experiment [3], 95%. The outcome in the experiment filed under Rattus norvegicus [2] was Active.

For `Cc1cc(NCC(=O)Nc2ccccc2Cl)c2ccccc2n1`, the Activity in experiment [1] and in experiment [3] was 52% in each case. The outcome in the experiment filed under Rattus norvegicus [2] and in the experiment with Mus musculus [4] was Active.

With `Cc1cc(NCC(=O)Nc2cc(Cl)ccc2Cl)c2ccccc2n1`, the Activity in experiment [1] amounted to 74%; in experiment [3], 66%. In the experiment listed under Rattus norvegicus [2], the result was Active.

Consider `Cc1cc(N(CC(=O)NC2CCCCC2)CC(=O)NC2CCCCC2)c2ccccc2n1`, for which the Activity was 114% in experiment [1] and 53% in experiment [3]. For the same compound, the outcome in the experiment filed under Rattus norvegicus [2] was Active.

For the compound `Cc1ccc(NC(=O)CCNc2cc(C)nc3ccccc23)cc1`, the Activity came to 56% in experiment [1] and 23% in experiment [3]. For the same compound, the outcome in the experiment listed under Rattus norvegicus [2] was Active.

`Cc1ccc(C(=O)Nc2cc(C)nc3ccccc23)cc1`: the Activity in experiment [1] turned out to be 58%; in experiment [3] it was 62%. Moreover, the result with Mus musculus [6], in the experiment filed under Rattus norvegicus [2] and with Mus musculus [4] was Active.

As to `O=C(CCCl)Nc1ccccc1`, the Activity in experiment [1] stood at 59%; in experiment [3], 61%. For the same compound, the outcome in the experiment on Mus musculus [6] and in the experiment listed under Rattus norvegicus [2] was Active.
